From ChEMBL document CHEMBL5108074 (J Med Chem, 2022)
pIC50: −log10 of the molar value. Converted amounts (≈) assume the structure as drawn.

Columns and labels:
[1] = Apparent permeability of the compound across apical side to basolateral side in human Caco-2 cells incubated for 1 hr by LC-MS/MS analysis; settings: caco-2, 1 h
[2] = Metabolic stability in human liver microsomes assessed as intrinsic clearance per mg of protein measured upto 60 mins in presence of NADPH regenerating system by LC-MS/MS analysis; assay type: ADME, Microsome; settings: microsomes, 1 h
[3] = Thermodynamic solubility of the compound in FaSSIF at 1 mg/ml at pH 6.5 measured after 4 hrs; assay type: physicochemical
Outline: (§1)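 Compound (nominal 1 or 100 mg/mL as free base) added to biorelevant medium preheated to 37 °C: FaSSGF at pH 1.6 or FaSSIF at pH 6.5. Vortexed, then shaken 4 h at 37 °C (~500 rpm). Centrifuged at 15000g for 10 min at 37 °C. Supernatant diluted and quantified against calibration standards. Crystalline material used where stated.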

[4] = Thermodynamic solubility of the compound in FaSSGF at 1 mg/ml at pH 1.6 measured after 4 hrs; assay type: physicochemical; outline: as §1
[5] = Clearance in Sprague-Dawley rat blood at 1 mg/kg, iv measured upto 24 hrs by LC-MS analysis; assay type: ADME, organism-based; settings: whole blood
Outline: (§2)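 Male Sprague-Dawley rats, two per route, single dose. IV: 1 mg/kg given as 1 mL/kg of a nominal 1 mg/mL formulation in vehicle. PO: 10 mg/kg given as 5 mL/kg of a 2 mg/mL formulation. PK parameters from noncompartmental analysis. Clearance expressed relative to rat liver blood flow of 80 mL/min/kg.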

[6] = Clearance in Beagle dog blood at 1 mg/kg, iv measured upto 24 hrs by LC-MS analysis; assay type: ADME, organism-based, Canis lupus familiaris; settings: whole blood
[7] = Clearance in Sprague-Dawley rat assessed as liver blood flow at 1 mg/kg, iv measured upto 24 hrs by LC-MS analysis; assay type: ADME, organism-based; settings: in vivo; outline: as §2
[8] = Clearance in Beagle dog assessed as liver blood flow at 1 mg/kg, iv measured upto 24 hrs by LC-MS analysis; assay type: ADME, organism-based, Canis lupus familiaris; settings: in vivo
[9] = Volume of distribution at steady state in Beagle dog at 1 mg/kg, po and 1 mg/kg, iv measured upto 24 hrs by LC-MS analysis; assay type: ADME, organism-based, Canis lupus familiaris; settings: in vivo
[10] = Half life in Sprague-Dawley rat at 10 mg/kg, po and 1 mg/kg, iv measured upto 24 hrs by LC-MS analysis; assay type: ADME, organism-based; settings: in vivo; outline: as §2
[11] = Half life in Beagle dog at 1 mg/kg, po and 1 mg/kg, iv measured upto 24 hrs by LC-MS analysis; assay type: ADME, organism-based, Canis lupus familiaris; settings: in vivo
[12] = Oral bioavailability in Sprague-Dawley rat at 10 mg/kg measured upto 24 hrs by LC-MS analysis; assay type: ADME, organism-based; settings: in vivo; outline: as §2
[13] = Oral bioavailability in Beagle dog at 1 mg/kg measured upto 24 hrs by LC-MS analysis; assay type: ADME, organism-based, Canis lupus familiaris; settings: in vivo
[14] = molecular target: Voltage-gated inwardly rectifying potassium channel KCNH2 (Homo sapiens, UniProt Q12809); assay: Inhibition of hERG expressed in CHO cells by whole cell patch clamp assay; assay type: toxicity, cell-based
Outline: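 hERG K+ current recorded by automated whole-cell patch clamp in CHO cells stably expressing hERG. Concentrations tested up to a maximum of 33 μM.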

Cytochrome P450 1A2 = molecular target: T1, Cytochrome P450 1A2 (Homo sapiens, UniProt P05177); assay: Inhibition of CYP1A2 in human liver microsomes assessed as reduction in acetaminophen metabolite formation incubated for 30 mins in presence of NADPH by LC-MS/MS analysis; assay type: ADME, Microsome
T1 sequence (P05177 whole entry): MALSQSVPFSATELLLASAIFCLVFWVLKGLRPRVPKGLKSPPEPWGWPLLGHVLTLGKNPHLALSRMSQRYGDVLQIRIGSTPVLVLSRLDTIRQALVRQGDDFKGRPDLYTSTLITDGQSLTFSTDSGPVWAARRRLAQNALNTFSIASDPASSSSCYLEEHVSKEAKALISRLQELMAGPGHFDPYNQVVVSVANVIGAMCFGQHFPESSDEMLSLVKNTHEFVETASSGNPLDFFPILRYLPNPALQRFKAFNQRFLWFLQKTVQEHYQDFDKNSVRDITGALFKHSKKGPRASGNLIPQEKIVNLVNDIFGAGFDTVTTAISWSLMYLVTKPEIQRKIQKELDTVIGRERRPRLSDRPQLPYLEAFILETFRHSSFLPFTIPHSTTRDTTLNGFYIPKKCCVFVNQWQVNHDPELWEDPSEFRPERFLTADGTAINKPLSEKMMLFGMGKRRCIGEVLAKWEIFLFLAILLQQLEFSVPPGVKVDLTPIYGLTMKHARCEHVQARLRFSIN

Cytochrome P450 2C9 = Cytochrome P450 2C9 (Homo sapiens, UniProt P11712); assay: Inhibition of CYP2C9 in human liver microsomes assessed as reduction in 4 hydroxy-diclofenac metabolite formation incubated for 30 mins in presence of NADPH by LC-MS/MS analysis; assay type: ADME, Microsome
Cytochrome P450 2C19 = Cytochrome P450 2C19 (Homo sapiens, UniProt P33261); assay: Inhibition of CYP2C19 in human liver microsomes assessed as reduction in 4-hydroxymephenytoin metabolite formation incubated for 30 mins in presence of NADPH by LC-MS/MS analysis; assay type: ADME, Microsome
Cytochrome P450 2D6 = Cytochrome P450 2D6 (Homo sapiens, UniProt P10635); assay: Inhibition of CYP2D6 in human liver microsomes assessed as reduction in dextrorphan metabolite formation incubated for 30 mins in presence of NADPH by LC-MS/MS analysis; assay type: ADME, Microsome
Cytochrome P450 3A4 [15] = molecular target: T2, Cytochrome P450 3A4 (Homo sapiens, UniProt P08684); assay: Inhibition of CYP3A4 in human liver microsomes assessed as reduction in 6beta-hydroxymidazolam metabolite formation using midazolam as substrate incubated for 30 mins in presence of NADPH by LC-MS/MS analysis; assay type: ADME, Microsome
Cytochrome P450 3A4 [16] = molecular target: T2, Cytochrome P450 3A4; assay: Inhibition of CYP3A4 in human liver microsomes assessed as reduction in 6beta-hydroxytestosterone metabolite formation using testosterone as substrate incubated for 30 mins in presence of NADPH by LC-MS/MS analysis; assay type: ADME, Microsome
Plasma kallikrein [17] = molecular target: T3, Plasma kallikrein (Homo sapiens, UniProt P03952); assay: Inhibition of DXS induced human whole plasma kallikrein using H-D-Pro-Phe-Arg-AFC as substrate preincubated for 5 mins followed by DXS stimulation by fluorometer analysis; assay type: cell-free
Plasma kallikrein [18] = molecular target: T3, Plasma kallikrein; assay: Inhibition of human plasma kallikrein using H-D-Pro-Phe-Arg-AFC as flurogenic substrate preincubated for 5 mins followed by substrate addition by fluorometer analysis; assay type: cell-free
[19] = Kinetic solubility of the compound in 0.1N HCl
[20] = Kinetic solubility of the compound in aqueous assay buffer at pH 7.7
[21] = Thermodynamic solubility of the compound in FaSSIF at 1 mg/ml at pH 6.5 using crystalline form of sample measured after 4 hrs; assay type: physicochemical; settings: simulated gi fluid, pH 6.5, 4 h; outline: as §1
[22] = Thermodynamic solubility of the compound in FaSSGF at 1 mg/ml at pH 1.6 using crystalline form of sample measured after 4 hrs; assay type: physicochemical; settings: pH 1.6, 4 h; outline: as §1
Cytochrome P450 2B6 = Cytochrome P450 2B6 (Homo sapiens, UniProt P20813); assay: Inhibition of CYP2B6 in human liver microsomes assessed as reduction in hydroxybupropion metabolite formation incubated for 30 mins in presence of NADPH by LC-MS/MS analysis; assay type: ADME, Microsome
Cytochrome P450 2C8 = Cytochrome P450 2C8 (Homo sapiens, UniProt P10632); assay: Inhibition of CYP2C8 in human liver microsomes assessed as reduction in 6 alpha-hydroxypaclitaxel metabolite formation incubated for 30 mins in presence of NADPH by LC-MS/MS analysis; assay type: ADME, Microsome
Chain of Cytochrome P450 2C8 (P10632 whole entry): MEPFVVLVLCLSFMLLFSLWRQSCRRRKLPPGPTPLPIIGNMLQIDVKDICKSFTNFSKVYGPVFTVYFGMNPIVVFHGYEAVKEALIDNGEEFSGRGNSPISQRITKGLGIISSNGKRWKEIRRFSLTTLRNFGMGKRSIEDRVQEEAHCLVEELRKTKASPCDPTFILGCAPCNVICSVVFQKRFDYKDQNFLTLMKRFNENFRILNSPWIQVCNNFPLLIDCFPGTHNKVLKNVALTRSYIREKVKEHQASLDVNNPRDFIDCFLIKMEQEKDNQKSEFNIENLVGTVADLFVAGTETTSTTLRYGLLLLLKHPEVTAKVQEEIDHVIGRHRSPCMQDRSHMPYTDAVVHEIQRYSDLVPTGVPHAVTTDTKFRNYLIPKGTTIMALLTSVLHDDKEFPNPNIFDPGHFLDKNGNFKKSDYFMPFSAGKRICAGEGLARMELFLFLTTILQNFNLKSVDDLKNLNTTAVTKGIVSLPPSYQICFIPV

T3 sequence (P03952 20-390 limits assumed): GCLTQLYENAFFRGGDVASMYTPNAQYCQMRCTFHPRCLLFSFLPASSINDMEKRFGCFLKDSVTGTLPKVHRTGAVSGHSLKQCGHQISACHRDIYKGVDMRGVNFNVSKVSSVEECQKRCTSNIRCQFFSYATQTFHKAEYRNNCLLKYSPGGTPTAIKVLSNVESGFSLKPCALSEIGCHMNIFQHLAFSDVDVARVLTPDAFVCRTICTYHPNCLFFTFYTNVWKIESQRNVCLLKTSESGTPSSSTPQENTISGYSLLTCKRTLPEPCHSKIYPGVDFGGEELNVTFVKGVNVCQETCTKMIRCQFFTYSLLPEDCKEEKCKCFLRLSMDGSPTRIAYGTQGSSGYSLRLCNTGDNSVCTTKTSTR
T3 sequence (P03952 391-638 limits assumed): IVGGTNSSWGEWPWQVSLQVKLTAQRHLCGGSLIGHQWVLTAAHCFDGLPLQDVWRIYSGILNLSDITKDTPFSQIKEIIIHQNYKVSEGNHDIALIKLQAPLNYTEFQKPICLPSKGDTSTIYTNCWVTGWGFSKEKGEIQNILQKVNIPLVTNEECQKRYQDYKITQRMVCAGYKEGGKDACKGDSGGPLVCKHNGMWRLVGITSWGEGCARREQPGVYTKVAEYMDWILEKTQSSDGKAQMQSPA
T2 sequence (P08684 whole entry): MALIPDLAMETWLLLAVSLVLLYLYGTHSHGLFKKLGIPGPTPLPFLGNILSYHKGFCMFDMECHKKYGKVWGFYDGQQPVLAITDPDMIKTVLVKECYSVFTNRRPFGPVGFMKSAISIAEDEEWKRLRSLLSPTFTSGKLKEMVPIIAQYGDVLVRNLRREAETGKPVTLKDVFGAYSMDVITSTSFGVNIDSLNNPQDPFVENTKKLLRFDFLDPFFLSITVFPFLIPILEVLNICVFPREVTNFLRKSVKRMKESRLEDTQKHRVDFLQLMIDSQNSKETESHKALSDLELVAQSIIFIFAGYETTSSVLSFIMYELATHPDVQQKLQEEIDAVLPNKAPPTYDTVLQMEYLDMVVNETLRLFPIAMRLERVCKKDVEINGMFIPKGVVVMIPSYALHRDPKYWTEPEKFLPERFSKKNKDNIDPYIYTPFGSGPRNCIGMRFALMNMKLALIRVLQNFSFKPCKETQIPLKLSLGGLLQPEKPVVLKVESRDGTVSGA
Chain of Cytochrome P450 2C19 (P33261 whole entry): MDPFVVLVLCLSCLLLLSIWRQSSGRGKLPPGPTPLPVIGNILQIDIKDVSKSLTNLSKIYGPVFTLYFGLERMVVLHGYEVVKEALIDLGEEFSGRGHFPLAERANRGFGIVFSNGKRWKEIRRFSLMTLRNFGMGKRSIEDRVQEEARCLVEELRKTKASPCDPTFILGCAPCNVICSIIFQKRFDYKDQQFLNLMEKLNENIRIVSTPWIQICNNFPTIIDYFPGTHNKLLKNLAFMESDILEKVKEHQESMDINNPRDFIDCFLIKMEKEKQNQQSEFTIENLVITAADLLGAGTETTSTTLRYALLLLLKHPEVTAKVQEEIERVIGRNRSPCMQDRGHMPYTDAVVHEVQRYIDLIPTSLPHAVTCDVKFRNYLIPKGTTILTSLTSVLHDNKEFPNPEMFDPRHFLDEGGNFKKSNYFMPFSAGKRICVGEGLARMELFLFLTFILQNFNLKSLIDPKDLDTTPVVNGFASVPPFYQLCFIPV
Chain of Voltage-gated inwardly rectifying potassium channel KCNH2 (Q12809 whole entry): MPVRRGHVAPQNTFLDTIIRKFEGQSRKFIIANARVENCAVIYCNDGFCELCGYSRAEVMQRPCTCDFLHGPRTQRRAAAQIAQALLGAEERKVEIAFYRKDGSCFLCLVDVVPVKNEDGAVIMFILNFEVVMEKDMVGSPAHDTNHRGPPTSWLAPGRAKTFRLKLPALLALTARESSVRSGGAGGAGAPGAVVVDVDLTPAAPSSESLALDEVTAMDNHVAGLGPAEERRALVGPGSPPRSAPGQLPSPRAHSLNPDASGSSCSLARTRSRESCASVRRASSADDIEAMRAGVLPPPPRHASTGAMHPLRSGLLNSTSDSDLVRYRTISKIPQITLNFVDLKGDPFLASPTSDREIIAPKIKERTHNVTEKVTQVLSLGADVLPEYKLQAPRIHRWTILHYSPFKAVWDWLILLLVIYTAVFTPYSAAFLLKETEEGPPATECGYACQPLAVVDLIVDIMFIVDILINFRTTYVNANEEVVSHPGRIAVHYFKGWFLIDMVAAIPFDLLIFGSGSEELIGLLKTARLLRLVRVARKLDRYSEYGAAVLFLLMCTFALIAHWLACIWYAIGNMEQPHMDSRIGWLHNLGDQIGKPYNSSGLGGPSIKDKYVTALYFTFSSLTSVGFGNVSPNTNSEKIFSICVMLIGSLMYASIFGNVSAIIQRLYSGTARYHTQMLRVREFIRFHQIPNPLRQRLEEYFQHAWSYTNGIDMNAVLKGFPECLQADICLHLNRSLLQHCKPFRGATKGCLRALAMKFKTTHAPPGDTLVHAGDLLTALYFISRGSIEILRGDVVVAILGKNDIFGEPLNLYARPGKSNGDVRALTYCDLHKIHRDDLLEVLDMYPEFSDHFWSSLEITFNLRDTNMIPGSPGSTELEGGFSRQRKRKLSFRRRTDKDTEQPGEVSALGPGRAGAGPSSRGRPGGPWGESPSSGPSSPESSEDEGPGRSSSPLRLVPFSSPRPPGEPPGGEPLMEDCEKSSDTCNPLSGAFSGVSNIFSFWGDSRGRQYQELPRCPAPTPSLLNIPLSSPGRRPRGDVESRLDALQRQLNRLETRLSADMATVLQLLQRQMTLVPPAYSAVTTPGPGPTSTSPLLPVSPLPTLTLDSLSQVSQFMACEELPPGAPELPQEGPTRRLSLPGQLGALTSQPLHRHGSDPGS
Chain of Cytochrome P450 2D6 (P10635 whole entry): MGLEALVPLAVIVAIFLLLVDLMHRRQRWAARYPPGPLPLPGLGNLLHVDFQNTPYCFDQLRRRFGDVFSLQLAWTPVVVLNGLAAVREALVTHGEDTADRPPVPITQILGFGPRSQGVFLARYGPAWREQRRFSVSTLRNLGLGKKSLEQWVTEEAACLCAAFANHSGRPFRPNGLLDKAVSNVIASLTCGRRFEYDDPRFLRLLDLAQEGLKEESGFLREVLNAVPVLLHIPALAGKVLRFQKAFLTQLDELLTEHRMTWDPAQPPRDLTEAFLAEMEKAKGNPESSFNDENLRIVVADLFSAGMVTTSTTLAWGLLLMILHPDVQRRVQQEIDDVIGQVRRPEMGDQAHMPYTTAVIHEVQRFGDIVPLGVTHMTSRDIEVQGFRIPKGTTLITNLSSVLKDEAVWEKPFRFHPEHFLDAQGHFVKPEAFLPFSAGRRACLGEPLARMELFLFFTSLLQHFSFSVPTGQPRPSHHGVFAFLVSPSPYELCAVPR
Chain of Cytochrome P450 2C9 (P11712 whole entry): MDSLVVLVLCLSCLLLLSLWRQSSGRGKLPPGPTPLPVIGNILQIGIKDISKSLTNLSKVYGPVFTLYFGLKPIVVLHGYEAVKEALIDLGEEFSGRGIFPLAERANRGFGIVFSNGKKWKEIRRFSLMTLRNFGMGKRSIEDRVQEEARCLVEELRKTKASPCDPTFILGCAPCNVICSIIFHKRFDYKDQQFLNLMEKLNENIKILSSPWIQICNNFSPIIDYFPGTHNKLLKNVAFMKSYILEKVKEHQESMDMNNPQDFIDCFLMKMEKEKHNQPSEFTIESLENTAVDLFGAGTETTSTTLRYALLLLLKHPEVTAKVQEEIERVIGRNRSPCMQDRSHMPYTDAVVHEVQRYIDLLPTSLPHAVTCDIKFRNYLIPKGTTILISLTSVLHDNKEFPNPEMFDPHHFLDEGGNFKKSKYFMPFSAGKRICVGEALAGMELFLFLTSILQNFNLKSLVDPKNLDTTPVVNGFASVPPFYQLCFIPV
Chain of Cytochrome P450 2B6 (P20813 whole entry): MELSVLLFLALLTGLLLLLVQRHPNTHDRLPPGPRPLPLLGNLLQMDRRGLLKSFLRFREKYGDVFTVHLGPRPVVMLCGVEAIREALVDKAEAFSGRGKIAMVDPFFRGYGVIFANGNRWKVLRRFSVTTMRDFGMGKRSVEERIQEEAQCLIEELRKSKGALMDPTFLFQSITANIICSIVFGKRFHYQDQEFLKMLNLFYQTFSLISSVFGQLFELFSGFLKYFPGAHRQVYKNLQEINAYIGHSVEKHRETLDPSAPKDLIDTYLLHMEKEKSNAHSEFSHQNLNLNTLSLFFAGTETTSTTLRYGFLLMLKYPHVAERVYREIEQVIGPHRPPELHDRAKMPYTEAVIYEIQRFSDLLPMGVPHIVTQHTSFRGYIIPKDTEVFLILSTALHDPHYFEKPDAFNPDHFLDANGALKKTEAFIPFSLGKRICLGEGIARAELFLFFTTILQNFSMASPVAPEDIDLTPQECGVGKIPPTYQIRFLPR

| Structure (SMILES) | Papp [1] | microsomal intrinsic clearance [2] | clearance [5] | clearance [6] | LBF [7] | LBF [8] | Vdss [9] | t1/2 [10] | F [12] | F [13] | pIC50 [14] | pIC50 (Cytochrome P450 1A2) | pIC50 (Cytochrome P450 2C9) | pIC50 (Cytochrome P450 2C19) | pIC50 (Cytochrome P450 2D6) | pIC50 (Cytochrome P450 3A4 [15]) | pIC50 (Cytochrome P450 3A4 [16]) | pIC50 (Plasma kallikrein [17]) | pIC50 (Plasma kallikrein [18]) | solubility kinetic [19] | other results |
| --- | --- | --- | --- | --- | --- | --- | --- | --- | --- | --- | --- | --- | --- | --- | --- | --- | --- | --- | --- | --- | --- |
| COc1ccnc(CNC(=O)c2cn(Cc3ccc(Cn4ccccc4=O)cc3)nc2C(F)(F)F)c1F | 17 10^-6 cm/s | 49 µL/min | 11.1 mL/min/kg | 15.9 mL/min/kg | 14% | 48% | 0.63 L/kg | 1.1 h | 97% | 32% | < 4.48 | < 4.60 | < 4.60 | < 4.60 | < 4.60 | < 4.60 | < 4.60 | 7.12 |  |  | Therm_solubility ([3]; simulated gi fluid, pH 6.5, 4 h): 0.02 mg/mL; Therm_solubility ([4]; buffer, pH 1.6, 4 h): 0.69 mg/mL; t1/2 [11]: 54 min |
| COCc1nn(Cc2ccc(Cn3ccccc3=O)cc2)cc1C(=O)NCc1c(F)ccc(OC)c1F | 18 10^-6 cm/s | 92 µL/min | 23.7 mL/min/kg | 24.5 mL/min/kg | 30% | 74% | 0.36 L/kg | 0.7 h | 64% | 16% | < 4.48 | < 4.60 | 4.89 | < 4.60 | < 4.60 | 4.72 | 4.96 | 6.30 | 8.22 | > 120 µg/mL | solubility kinetic [20]: > 120 µg/mL; Therm_solubility [21]: 9 µg/mL; Therm_solubility [22]: 9 µg/mL; pIC50 (Cytochrome P450 2B6): < 4.60; pIC50 (Cytochrome P450 2C8): 4.85 |
| COCc1nn(Cc2ccc(Cn3ccccc3=O)cc2)cc1C(=O)NCc1c(C#N)ccc(OC)c1F | 14 10^-6 cm/s | 58 µL/min | 27.6 mL/min/kg |  | 35% |  |  | 1.1 h | 20% |  |  |  |  |  |  |  |  |  | 9.00 | > 120 µg/mL | solubility kinetic [20]: > 120 µg/mL; solubility thermodynamic at 4 h ([3]; FaSSIF, pH 6.5, read-out: Therm_solubility): 31 µg/mL (≈ 60.1 µM); solubility thermodynamic at 4 h ([4]; FaSSGF, pH 1.6, read-out: Therm_solubility): 21 µg/mL (≈ 40.7 µM) |
